Converted amounts (≈) assume the structure as drawn. The source made the active and inactive calls. No cut-off for these calls is given here.
Columns and labels:
[1] = system: Staphylococcus aureus; assay: Antibacterial activity against Staphylococcus aureus NRS271 after 24 hrs; type: functional; conditions: NRS271, 24 h
[2] = system: Staphylococcus aureus; assay: Antibacterial activity against Staphylococcus aureus Mu50 after 24 hrs; type: functional; conditions: Mu50, 24 h
[3] = system: Candida albicans; assay: Antifungal activity against Candida albicans SC5314 after 24 hrs by spectrophotometric analysis; type: functional; conditions: SC5314, 24 h
Procedure, shortened: (§1)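 Broth microdilution in RPMI 1640, inoculum 5×10^3 CFU/mL, compounds from 6.4 mg/mL DMSO stocks, 35 ℃ for 24 h. Growth read as OD600; MIC80 taken as lowest concentration giving 80% growth inhibition. Triplicate.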

[4] = system: Candida albicans; assay: Fungicidal activity against Candida albicans SC5314 assessed as reduction in colony forming units at 0.8 ug/ml after 48 hrs by time-kill assay; type: functional, organism-based
Procedure, shortened: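 Time-kill: overnight cells PBS-washed, resuspended in RPMI 1640 at 1×10^6 cells/mL with compound, shaken at 200 rpm at 30 ℃. At set time points, dilutions plated on YPD agar and colonies counted after 48 h at 30 ℃. Three independent runs.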

[5] = system: Aspergillus fumigatus; assay: Antifungal activity against Aspergillus fumigatus 07544 after 24 hrs by spectrophotometric analysis; type: functional; conditions: Aspergillus fumigatus, 07544, 24 h; procedure, shortened: as §1
[6] = system: Candida albicans; assay: Antibiofilm activity against Candida albicans SC5314 assessed down regulation of CPH1 gene at 0.4 ug/ml after 1 hr by qRT-PCR analysis; type: functional, organism-based
Procedure, shortened: (§2)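 Biofilm grown in dishes with 0.4 µg/mL compound or DMSO control for 1 h; total RNA isolated and transcripts quantified by real-time RT-PCR. Normalized to 18S rRNA, expressed as fold change vs untreated SC5314. Mean ± SD of three independent experiments.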

[7] = system: Candida albicans; assay: Antibiofilm activity against Candida albicans SC5314 assessed inhibition of cellular surface hydrophobicity at 0.2 to 1.6 ug/ml incubated for 24 hrs; type: functional, organism-based
Procedure, shortened: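 Biofilms treated with compound for 24 h were detached and resuspended in PBS to OD600 1.0. Suspension was vortexed with octane (4:1 by volume) for 3 min, then left 3 min at room temperature to separate. Aqueous-phase OD600 was compared with a no-octane control as (control − overlay)/control × 100%. Three replicates per group across three independent experiments.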

[8] = system: Candida albicans; assay: Antibiofilm activity against Candida albicans SC5314 assessed down regulation of HGC1 gene at 0.4 ug/ml after 1 hr by qRT-PCR analysis; type: functional, organism-based; procedure, shortened: as §2
[9] = system: Candida albicans; assay: Antifungal activity against fluconazole-resistant Candida albicans isolate Chang7 clinical isolate after 24 hrs by spectrophotometric analysis; type: functional; conditions: isolate Chang7, 24 h
Procedure, shortened: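 Broth microdilution (MIC80) against fluconazole-resistant clinical C. albicans isolates from a Shanghai hospital. Strains were grown in YPD at 30 ℃. Compounds came from 6.4 mg/mL DMSO stocks and were tested over a concentration series on 5×10^3 CFU/mL inoculum in RPMI 1640 at 35 ℃ for 24 h. OD600 was read; MIC80 is the lowest concentration giving 80% growth inhibition. Done in triplicate.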

[10] = system: Candida albicans; assay: Antibiofilm activity against Candida albicans SC5314 assessed as disruption of biofilm formation at 12.8 ug/ml; type: functional, organism-based
[11] = system: Candida albicans; assay: Antibiofilm activity against Candida albicans SC5314 assessed as disruption of biofilm formation at 6.4 ug/ml; type: functional, organism-based

SMILES | MIC80 [1] | MIC80 [2] | MIC80 [3] | Activity [4] | MIC80 [5] | Activity [6] | Activity [7] | Activity [8] | MIC80 [9] | Activity [10] | Activity [11]
CCCc1ccnc2c1C(=O)c1sc([N+](=O)[O-])cc1C2=O | > 128 µg/mL | > 128 µg/mL | 0.5 µg/mL (≈ 1.65 µM) | Active | 4 µg/mL (≈ 13.2 µM) | Active | Active | Active | 1 µg/mL (≈ 3.31 µM) | Active | –
CCc1ccnc2c1C(=O)c1sc([N+](=O)[O-])cc1C2=O | > 128 µg/mL | > 128 µg/mL | 0.5 µg/mL (≈ 1.73 µM) | Active | 4 µg/mL (≈ 13.9 µM) | Active | Active | Active | 0.25 µg/mL (≈ 0.867 µM) | – | Active

Source: ChEMBL document CHEMBL4138161, “Discovery of simplified sampangine derivatives as novel fungal biofilm inhibitors” (Eur J Med Chem, 2018)
